Measurements from ChEMBL document CHEMBL4043073, “Boronic Acid Modifications Enhance the Anti-Influenza A Virus Activities of Novel Quindoline Derivatives” (J Med Chem, 2017).
The source made the active and inactive calls. The calls are words filed in the database; no cut-off is given here.

Columns and labels:
NCI-H1299 = experiment: Cytotoxicity against human H1299 cells at 20 uM after 48 hrs by resazurin based fluorescence method; format: cell-based; details: nci-h1299, 48 h
In short: (§1)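 Confluent MDCK, A549 or H1299 cells exposed in triplicate to compound for 48 h at 37 °C (A549/H1299 at 20 μM). Resazurin added to 0.2 mg/mL final for 16 h. Fluorescence read at ex 544 / em 595 nm; viability as % of untreated.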

[1] = Selectivity index, ratio of CC50 for MDCK cells to IC50 for Influenza A virus (A/Puerto Rico/8/34(H1N1)) infected in MDCK cells assessed as reduction in virus-induced cytopathic effect; format: toxicity, cell-based; details: dog, read-out: Ratio CC50/IC50
[2] = Drug uptake in human A549 cell nucleus at 20 uM after 4 hrs by DAPI staining based confocal microscopic analysis; format: ADME; details: a549, 4 h
In short: (§2)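 A549 cells incubated with 20 μM compound 4 h at 37 °C, then fixed and DAPI-stained. Compound intrinsic fluorescence located by confocal microscopy.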

Influenza A virus [3] = experiment: Antiviral activity against Influenza A virus (A/swine/Minnesota/02719/2009(H3N2)) infected in MDCK cells assessed as virus yeild reduction preincubated with virus at 37 degC for 1 hr followed by viral infection for 1 hr measured after 3 days by crystal violet staining based plaque assay; format: functional, cell-based
In short: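 Plaque reduction: about 50–100 PFU/well of PR8, Cal09 or Minnesota preincubated with compound (0–10 μM) 1 h at 37 °C. Mixture then adsorbed to MDCK monolayers 1 h at 4 °C. Overlay was DMEM with 1.5% agarose, DEAE-dextran and 1 μg/mL TPCK-trypsin for 3 days at 37 °C. Glutaraldehyde fix, crystal violet stain, plaque count; IC50 derived; n = 4.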

A549 = experiment: Cytotoxicity against human A549 cells at 20 uM after 48 hrs by resazurin based fluorescence method; format: cell-based; details: a549, 48 h; in short: as §1
Influenza A virus [4] = experiment: Antiviral activity against Influenza A virus (A/Puerto Rico/8/34(H1N1)) infected in A549 cells assessed as reduction in localization of viral NP protein in nucleus at 10 uM preincubated with virus at 37 degC for 1 hr followed by viral adsorption at 4 degC for 1 hr and subsequent infection in A549 cells measured at 2 to 4 hrs post infection by FITC-staining based immunofluorescence microscopic method; format: functional, cell-based; details: A/Puerto Rico/8/1934(H1N1)
In short: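 PR8 (MOI 1.0) pretreated with 10 μM compound 1 h at 37 °C, adsorbed 1 h at 4 °C, then A549 cells were kept in infecting medium with 10 μM compound. Fixed with 4% paraformaldehyde at 2 or 4 h p.i., permeabilised with Triton X-100 and blocked. Anti-NP plus FITC secondary, confocal imaging; nuclear NP intensity per unit area quantified (n = 30 images).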

[5] = (§3) Antiviral activity against Influenza A virus (A/California/04/2009(H1N1)) infected in MDCK cells assessed as reduction in viral HA titer by measuring reduction in chicken RBC […] after 24 hrs by hemagglutination test; format: functional, cell-based
In short: (§4)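 MDCK cells infected at MOI 3.0 (single-cycle) with PR8, Cal09 or swine H3N2 Minnesota, then treated with compound for 24 h. Supernatant HA titers were read by 2-fold serial dilution with an equal volume of 1% chicken RBCs, 60 min at 4 °C. Expressed as percent of untreated-cell HA titer; IC50 derived; n = 4.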

[6] = test system: Influenza A virus (A/California/04/2009(H1N1)); experiment: as §3; format: functional, cell-based; in short: as §4
Influenza A virus [7] = experiment: Antiviral activity against Influenza A virus H3N2 strain (A/swine/Minnesota/02719/2009) infected in MDCK cells assessed as reduction in viral HA titer by measuring reduction in chicken RBC […] after 24 hrs by hemagglutination test; format: functional, cell-based; in short: as §4
Influenza A virus [8] = experiment: Antiviral activity against Influenza A virus (A/Puerto Rico/8/34(H1N1)) infected in MDCK cells assessed as virus yeild reduction at 10 uM preincubated with virus for 1 hr followed by viral infection for 1 hr measured at 24 hrs post infection by crystal violet staining based plaque assay; format: functional, cell-based; details: A/Puerto Rico/8/1934(H1N1)
In short: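 PR8 (MOI 1.0) preincubated with compound (2.5–10 μM) 1 h at 37 °C, then used to infect MDCK cells. After adsorption, medium with the same compound concentration was added. At 24 h p.i. supernatant virus titer was measured by plaque assay; n = 3.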

Influenza A virus [9] = experiment: Antiviral activity against Influenza A virus (A/Puerto Rico/8/34(H1N1)) infected in Kunming mouse assessed as pulmonary viral titer reduction at 10 mg/kg/day, po qd for 4 days measured on day 4 post last dose by crystal violet staining based plaque assay; format: functional, organism-based; details: A/Puerto Rico/8/1934(H1N1)
In short: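 Female 4-week-old Kunming mice infected intranasally with PR8 (4 HAU/mouse). Oral gavage once daily began 2 h post-inoculation; placebo control. Mice euthanised on day 4; lungs homogenised in PBS and titrated by plaque assay on cell monolayers (agarose overlay, 3 days, crystal violet).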

Canis lupus familiaris [10] = organism: Canis lupus familiaris; experiment: (§5) Inhibition of MAPK signaling-mediated nuclear import of viral RNP in MDCK cells infected with Influenza A virus (A/Puerto Rico/8/34(H1N1)) assessed as p38 phosphorylation at 5 uM preincubated with virus for 1 hr followed by viral infection after 4 hrs by Western blot method relative to control (reference value: 5.1); format: cell-based
In short: (§6)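 PR8 (MOI 1.0) pretreated with compound 1 h at 37 °C, then MDCK cells were kept in infecting medium with 5 or 10 μM for 4 h; ribavirin 50 μg/mL as comparator. Lysates were immunoblotted for phospho-ERK1/2, p38, NF-κB or Akt, with β-actin/GAPDH loading controls and AP/NBT-BCIP detection. Densitometry was normalised to uninfected cells (= 1.0); n = 3.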

Canis lupus familiaris [11] = organism: Canis lupus familiaris; experiment: as §5, with “at 10” for “at 5”; format: cell-based; in short: as §6
Canis lupus familiaris [12] = organism: Canis lupus familiaris; experiment: Inhibition of NFkappaB activation-mediated viral RNA synthesis in MDCK cells infected with Influenza A virus (A/Puerto Rico/8/34(H1N1)) assessed as NF-kB phosphorylation level at 10 uM preincubated with virus for 1 hr followed by viral infection measured after 4 hrs by Western blot method relative to control (reference value: 1.8); format: cell-based; in short: as §6
Influenza A virus [13] = experiment: Antiviral activity against Influenza A virus (A/Puerto Rico/8/34(H1N1)) infected in Kunming mouse assessed as survival rate at 10 mg/kg/day, po qd for 7 days measured on day 14 post infection (reference value: 30%); format: functional; details: A/Puerto Rico/8/1934(H1N1)
Influenza A virus [14] = experiment: Antiviral activity against Influenza A virus (A/Puerto Rico/8/34(H1N1)) infected in Kunming mouse assessed as intact columnar epithelium in bronchiole without inflammatory cell infiltration at 10 mg/kg/day, po qd for 4 days by hematoxylin and eosin staining based assay; format: functional, organism-based; details: A/Puerto Rico/8/1934(H1N1)
[15] = Drug uptake in human A549 cells at 20 uM after 4 hrs by DAPI staining based confocal microscopic analysis; format: ADME, cell-based; details: a549, 4 h; in short: as §2
[16] = Drug uptake in human A549 cell cytoplasm at 20 uM after 4 hrs by DAPI staining based confocal microscopic analysis; format: ADME; details: a549, 4 h; in short: as §2
[17] = Selectivity index, ratio of CC50 for MDCK cells to IC50 for Influenza A virus (A/Puerto Rico/8/34(H1N1)) infected in MDCK cells by plaque assay; format: toxicity, cell-based; details: dog, read-out: Ratio CC50/IC50
Influenza A virus [18] = experiment: Antiviral activity against Influenza A virus (A/Puerto Rico/8/34(H1N1)) infected in MDCK cells assessed as reduction in virus-induced cytopathic effect after 48 hrs by crystal violet staining based assay; format: functional, cell-based; details: A/Puerto Rico/8/1934(H1N1)
In short: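 MDCK cells infected with PR8 at MOI 0.1; compounds added in triplicate after inoculum removal. After 48 h cells were fixed with 4% formaldehyde and stained with 0.1% crystal violet. Dye was methanol-solubilised and read at 570 nm; IC50 was the concentration halving CPE.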

O=C(Nc1ccccc1Nc1c2ccccc2nc2c1[nH]c1ccccc12)c1cccc(B(O)O)c1
Activity (NCI-H1299): Non-Toxic
selectivity ratio [1]: 27.9
Drug uptake [2]: Not Active
IC50 (Influenza A virus [3]): 2.3 µM
Activity (A549): Non-Toxic
Activity (Influenza A virus [4]): Active
IC50 [5]: 4.3 µM
Activity [6]: Dose-dependent effect
Activity (Influenza A virus [7]): Dose-dependent effect
IC50 (Influenza A virus [7]): 3 µM
Activity (Influenza A virus [8]): Active
Activity (Influenza A virus [9]): Active
fold change (FC) (Canis lupus familiaris [10]): 3.3
fold change (FC) (Canis lupus familiaris [11]): 2.5
fold change (FC) (Canis lupus familiaris [12]): 0.4
survival at 10 mg/kg/day (Influenza A virus [13]): 90%
Activity (Influenza A virus [14]): Active
Drug uptake [15]: Active
Drug uptake [16]: Active
selectivity ratio [17]: 56.8 to 64.6
IC50 (Influenza A virus [18]): 5.1 µM
